Values after ≈ are worked out from the molar mass of the structure shown. Active and inactive are the calls of the source. No cut-off for these calls is given here. Where only a bound is given, the exact number is not on record here.

Assay [1] has as its system HT-29. Put plainly: Induction of apoptosis in human HT-29 cells assessed as apoptotic cells at IC50 after 72 hrs by annexin V/propidium iodide-based flow cytometry. It counts as functional. The method, boiled down:
(§1)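 HT29 seeded, treated 72 h and harvested as for cell cycle; staurosporine 1 μM as control. Annexin+/PI− early apoptotic; annexin+/PI+ and annexin−/PI+ late apoptotic/necrotic; three separate experiments.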
In general terms: Flow cytometry measures light scatter and fluorescence of single cells or particles in a stream.

For assay [2], the system named is HT-29. Kind of assay: Induction of H2O2 production in human HT-29 cells at 100 ug/ml after 72 hrs by ferrous oxidation xylenol orange assay. The assay is classed as functional, cell-based.
Assay [3] in a line: Antioxidant activity against TNPTM assessed per micromol of radical after 48 hrs by UV spectrophotometry. The assay is classed as functional. The method, boiled down: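 As for HNTTM but with TNPTM radical, sample range 10–120 μM, 48 h incubation, absorbance at 378 nm; percentage absorbance loss versus sample over initial radical micromoles, dose–response curve, EC50 and ARP; three independent determinations.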

Assay [4] concerns HT-29. Put plainly: Induction of H2O2 production in human HT-29 cells at 100 ug/ml after 72 hrs by ferrous oxidation xylenol orange assay in presence of catalase. The assay is classed as functional, cell-based.
Assay [5] relates to Radical scavenging activity. Kind of assay: Antioxidant activity against DPPH assessed per micromol of radical after 30 mins by UV spectrophotometry. The assay is classed as functional. The method, boiled down: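 DPPH radical in solution; 30 min at room temperature in the dark, absorbance at 517 nm. Percentage absorbance loss [(1 − A/A0) × 100] plotted against sample amount over initial DPPH concentration; three independent determinations per point.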
(DPPH is a stable violet radical that fades when it is reduced.)

The nature of assay [6]: Antiproliferative activity against human NCM460 cells after 72 hrs by MTT assay. The note with it: NCM460, 72 h. The assay is classed as cell-based. The method, boiled down: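 NCM460 normal colon mucosa epithelial cells in M3Base with 10% heat-inactivated FCS plus 2.5 mM D-glucose (5 mM final); 1 × 10^4 cells/well, 24 h at 37 °C, graded concentrations for 72 h. MTT 1 h, DMSO-dissolved formazan read at 550 nm; IC50 from dose–viability curves; three independent experiments.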
Background: Formazan colour is commonly taken as a measure of viable cells.

The test system of assay [7] is HT-29. Put plainly: Cell cycle arrest in human HT-29 cells assessed as accumulation at S phase at IC50 after 72 hrs by propidium iodide staining based flow cytometry. The assay is classed as functional. The method, boiled down:
(§2)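 HT29 seeded 87 × 10^3 cells/well, 24 h at 37 °C, treated 72 h; hydroxyurea 1 mM as standard. Trypsinized cells stained in Tris-buffered saline with 50 μg/mL PI, 10 μg/mL DNase-free RNase, 0.1% Igepal CA-630, 1 h at 4 °C dark; flow cytometry at 488 nm; normalized G1/S/G2 percentages, three separate experiments.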

Assay [8] has as its system HT-29. Put plainly: Antiproliferative activity against human HT-29 cells after 72 hrs by MTT assay in presence of H2O2 scavenger catalase. It counts as functional, cell-based. The note with it: HT-29, 72 h. A digest of the protocol: (§3)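 HT29 (ATCC HTB-38) in DMEM with 10% heat-inactivated FCS, 0.1% streptomycin/penicillin; 3 × 10^3 cells/well, 24 h at 37 °C, then graded concentrations in fresh medium for 72 h, optionally with bovine liver catalase (100 U/mL). MTT (1 mg/mL in PBS) 1 h, formazan dissolved in DMSO, absorbance 550 nm; IC50 from dose–viability curves; three independent experiments.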

Assay [9] relates to HT-29. Kind of assay: Antiproliferative activity against human HT-29 cells after 72 hrs by MTT assay. The note with it: HT-29, 72 h. The assay is classed as functional, cell-based. The method, boiled down:
as §3

Assay [10] relates to HT-29. Put plainly: Induction of apoptosis in human HT-29 cells assessed as necrotic cells at IC50 after 72 hrs by annexin V/propidium iodide-based flow cytometry. It counts as functional. A digest of the protocol: as §1
Assay [11] can be described thus: Antioxidant activity against HNTTM assessed per micromol of radical after 7 hrs by UV spectrophotometry. The assay is classed as functional. A digest of the protocol: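 Polyphenols (2–62 μM, fresh) mixed 1:1 by volume with HNTTM (120 μM) in deoxygenated CHCl3–MeOH (2:1); 7 h at room temperature in the dark, absorbance at 384 nm. Percentage absorbance loss plotted against sample over initial radical micromoles; dose–response curve per sample, EC50 and ARP reported; three independent determinations.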

Assay [12] has as its system HT-29. Kind of assay: Cell cycle arrest in human HT-29 cells assessed as reduction of cells at G2 phase at IC50 after 72 hrs by propidium iodide staining based flow cytometry. It counts as functional. A digest of the protocol: as §2
Assay [13] has as its system HT-29. Put plainly: Cell cycle arrest in human HT-29 cells assessed as reduction of cells at G1 phase at IC50 after 72 hrs by propidium iodide staining based flow cytometry. The assay is classed as functional. A digest of the protocol:
as §2

`O=C(OC[C@H]1OC(O)[C@@](O)(COC(=O)c2cc(O)c(O)c(O)c2)[C@@H]1O)c1cc(O)c(O)c(O)c1` (stereo partly specified) [HAMAMELITANNIN]: the Activity was 26% in assay [1], “Dose-dependent effect” in assay [2], 16% in assay [7] and 14% in assay [10]. For the same compound, the EC50 is 116 µg/µmol in [3], 27.8 µg/µmol in [5] and 71.2 µg/µmol in assay [11]. In assay [4], the result was inactive. Further, the IC50 in assay [6] was > 100 µg/mL; in assay [8] it was 13 µg/mL; in assay [9], 20 µg/mL (≈ 41.3 µM).

For the compound `O=C(O[C@@H]1Cc2c(O)cc(O)cc2O[C@@H]1c1cc(O)c(O)c(O)c1)c1cc(O)c(O)c(O)c1`, the Activity result in [2] is “Dose-dependent effect”. Also, the outcome in assay [4] was inactive.

For the compound `O=C(OC[C@H]1O[C@@H](OC(=O)c2cc(O)c(O)c(O)c2)[C@H](OC(=O)c2cc(O)c(O)c(O)c2)[C@@H](OC(=O)c2cc(O)c(O)c(O)c2)[C@@H]1OC(=O)c1cc(O)c(O)c(O)c1)c1cc(O)c(O)c(O)c1` [PENTAGALLOYL GLUCOSE], the Activity in assay [1] was 11%; in [2], “Dose-dependent effect”; in assay [7], 8%; in assay [10], 5%. The EC50 amounted to 2400 µg/µmol in assay [3], 23.8 µg/µmol in assay [5] and 54.8 µg/µmol in assay [11]. Besides, the result in assay [12] and in assay [13] was Active. The outcome in assay [4] was inactive. The IC50 in assay [6] was found to be 23 µg/mL (≈ 24.5 µM); in [8], 34 µg/mL; in assay [9], 28 µg/mL (≈ 29.8 µM).

By IC50 is commonly meant the concentration that inhibits the measured activity by half.

Source of the values: ChEMBL document CHEMBL1949651, “Hamamelitannin from witch hazel (Hamamelis virginiana) displays specific cytotoxic activity against colon cancer cells” (J Nat Prod, 2012).
